VIM-2 inh: inhibitors of Pseudomonas aeruginosa VIM-2 metallo-beta-lactamase; purified VIM-2, nitrocefin hydrolysis, epi-absorbance fluorescence; inhibition, % at 5.6 µM; 290,000 compounds, 0.89% hits;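 active = inhibition above the mean of all tested compounds plus 3 SD, cutoff set per screening run, cut at about 7.5% in these data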;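 also: red hydrolysis product quenches plate fluorescence so inhibitors raise well fluorescence; 0% = enzyme with DMSO and 100% = DMSO without enzyme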
HCV core dimer: HCV core protein dimerization inhibition; TR-FRET GST/Flag-core106 dimerization, 1536-well; inhibition, % at 5 µM; 300,000 compounds, 0.33% hits; AID 1899;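 active = inhibition above the mean of all tested compounds plus 3 SD, set per screening campaign, cut at about 45% in these data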
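System – GST-tagged and Flag-tagged HCV core protein residues 1-106 · Repeats – one well for each compound · Technique – TR-FRET 671 and 617 nm emission · Doses – one concentration, 5 µM, in 0.5% DMSO · Times – 4 h, 22.5 °C incubation · Also added – Eu donor and XL665 acceptor anti-tag antibodies · Measure – percent inhibition of core106 dimerization signal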
DNA FID counter: displaces DNA intercalator in HCV helicase counter-screen; 290,000 compounds, 0.17% hits; DNA fluorescent intercalator displacement, fluorescence; AID 1845; inhibition, % at 7.9 µM; in the data active = inhibition above about 37%;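 also: 0% = vehicle and 100% = reference compound; higher means more ethidium bromide displaced from hairpin DNA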
IMP-1 inhibitor: blocks Pseudomonas aeruginosa IMP-1 metallo-beta-lactamase; purified IMP-1, nitrocefin hydrolysis, epi-absorbance fluorescence; 290,000 compounds, 0.45% hits; AID 1556; inhibition, % at 5.6 µM;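 active = inhibition above the mean plus 3 SD of all compounds in the same screening run, cut at about 4.5% in these data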;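 also: 0% = IMP-1 with DMSO and 100% = DMSO wells lacking enzyme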
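Material – recombinant IMP-1 enzyme, purified · Amount – IMP-1 0.2 nM before substrate addition · Medium – HEPES buffer pH 7.1 with ZnSO4 and Brij 35 · Timing – 25 °C, 15 min preincubation, 25 min reaction · Measured by – plate fluorescence quenching by hydrolysis product, ex 480/em 530 nm · Read-out – percent enzyme inhibition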
The depositor's hits bear a star; . = not tested or not shown. Compounds with a hit are over-represented: about 1.6% of the library has one in this group of screens.

SMILES	VIM-2 inh	HCV core dimer	DNA FID counter	IMP-1 inhibitor
Cc1ccc(C)c(OCCCC(=O)Nc2ccc(N3CCOCC3)cc2)c1	-3.6	.	-11.8	6.3*
Cc1ccc(Cn2c(N3CCNCC3)nc3c2c(=O)[nH]c(=O)n3C)cc1	-1.1	.	-3.8	27.1*
CC(=O)Nc1cccc(NC(=O)Cc2cccs2)c1	-3.4	23.1	-3.3	-2.6
O=C(CSc1nnc(-c2ccc(O)cc2)n1Cc1ccco1)c1cccs1	0.0	5.1	-12.5	2.1
CC(NC(=O)C(=O)NCCCn1ccnc1)c1ccccc1 (configuration not stated)	0.1	-6.1	0.8	-0.3
O=C(CCC1CCCCC1)NCCS(=O)(=O)N1CCN(c2ccccc2F)CC1	.	-5.2	.	.
COC(=O)c1cc(NC(=O)Cc2cccs2)cc(C(=O)OC)c1	1.0	49.2*	-5.7	-0.7
CCOC(=O)c1noc(C)c1C(=O)Nc1nccs1	-2.1	-0.5	2.3	-3.3
C#CCOCCOCCOCCNc1nc(N2CCN(C(=O)[C@H](Cc3cc4ccccc4[nH]3)n3cc([C@@H](N)C(C)CC)nn3)CC2)nc(N2CCN(C(=O)[C@H](CCCCN)n3cc([C@@H](N)CO)nn3)CC2)n1 (some centres not stated)	-1.6	-11.2	55.1*	-3.3
COC(=O)c1oc2ccc(Br)cc2c1NC(=O)CCN1CCOCC1	0.8	-2.1	2.2	-0.2
O=C(OCCN1C(=O)c2ccccc2C1=O)c1ccco1	1.0	4.0	-3.5	0.3
O=C(NCc1cccc(CNC(=O)C(=O)NCc2ccco2)c1)C(=O)NCc1ccco1	1.3	47.0*	-8.6	-0.3
Cn1c(=O)c2c(SCc3cccnc3)nc(CC(C)(C)C)nc2n(C)c1=O	2.3	27.0	-29.6	-0.9
Cn1c(=O)c2c(SCC(=O)N3CCOCC3)nc(-c3ccccc3F)nc2n(C)c1=O	7.9*	3.6	-18.8	-2.1
CCOC(=O)C1=C(C)Nc2ncnn2C1c1ccc2c(c1)OCO2 (configuration not stated)	-2.1	-1.6	-5.8	-2.0
CCC(C)NC(=O)CCc1c(C)nc2c(c(C)nn2-c2ccccc2)c1C (configuration not stated)	0.2	9.6	-29.4	-2.5
COc1ccc(Cc2nnc(NC(=O)Cc3cccs3)s2)cc1OC	-0.5	74.1*	-13.0	1.4
COc1ccc(NC(=O)CCC(=O)c2cccs2)cc1S(=O)(=O)Nc1ccccc1Cl	-2.0	0.4	-6.8	5.2*
COC1CCCN(Cc2cn(C)nc2-c2ccc(Oc3ccccc3)cc2)C1 (configuration not stated)	-1.8	-1.4	11.8	-1.7
Cc1ccc(-c2csc(NC(=O)c3ccc(S(=O)(=O)N4CCc5ccccc54)cc3)n2)cc1	1.4	66.6*	-14.4	0.6
C#CCOCCOCCOCCNc1nc(N2CCN(C(=O)[C@H](Cc3cc4ccccc4[nH]3)n3cc([C@@H](N)C(C)CC)nn3)CC2)nc(N2CCN(C(=O)[C@H](Cc3cc4ccccc4[nH]3)n3cc([C@@H](N)CC(C)C)nn3)CC2)n1 (some centres not stated)	-3.7	-30.1	40.8*	-0.1
CC(=C\c1ccccc1)/C=C1/SC(=S)N(C(C(=O)O)C(C)C)C1=O (configuration not stated)	-0.2	.	-25.1	0.5
c1ccc(-c2ccc(C3=Nn4c(nnc4-c4cccs4)SC3)cc2)cc1	-1.3	25.4	-16.0	-1.6
CC(=O)c1ccc(Nc2cc(C)nc3nc(C)nn23)cc1	4.8	-2.2	-2.7	-0.8
O=C(CSc1nnc(NC(=O)c2ccccc2)s1)NCC1CCCO1 (configuration not stated)	10.6*	1.5	-9.2	-3.1
SMILES	VIM-2 inh	HCV core dimer	DNA FID counter	IMP-1 inhibitor
NC1=NC(=O)/C(=C/c2ccc(-c3ccc(S(N)(=O)=O)cc3)o2)S1	4.1	-15.2	-1.6	-4.1
COc1cccc(C2C(C#N)=C(N)OC3=C2C(=O)CC(c2ccco2)C3)c1OCc1ccc(F)cc1 (configuration not stated)	0.8	56.8*	-25.7	3.2
O=C(CC(CC(=O)c1ccccc1)C(=O)O)c1ccccc1	8.9*	0.5	-16.5	-4.3
O=C(O)c1cccc(NC(=S)NC(=O)c2cccc(OCc3ccccc3)c2)c1	-4.8	9.1	-12.1	-1.9
CC(C)Oc1cccc(C(=O)N/N=C/c2coc3ccccc3c2=O)c1	-7.3	.	-6.9	5.3*
O=C(NC(=S)Nc1ccc(N2CCOCC2)cc1)c1ccc(Cl)cc1	-3.9	2.3	-4.6	-1.7
COc1ccc(N(CC(=O)NC2CCCCC2)C(=O)c2ccc(C)s2)c(OC)c1	-3.2	6.0	-42.9	-2.6
O=c1oc2c(O)cccc2cc1-c1nc2ccccc2[nH]1	6.4	.	1.4	7.2*
Cc1cc(/C=C2\SC(=S)NC2=O)c(C)n1C1CC1	7.7*	-6.3	-10.1	0.1
O=C(c1ccccc1)N1CCN(C(=O)c2nn3c(C(F)(F)F)cc(-c4ccco4)nc3c2Br)CC1	2.6	68.4*	-24.6	1.9
CCCc1nc(SCc2cccnc2)c2c(=O)n(C)c(=O)n(C)c2n1	10.3*	12.4	-27.2	-4.5
COc1ccc(C2=C(c3ccc([N+](=O)[O-])cc3)C(=O)OC2)cc1	-1.4	5.9	12.5	3.2
COc1ccc(S(=O)(=O)NCCSCc2cccc(C)c2)cc1Br	-4.0	-4.1	-10.7	-2.9
Cc1ccc(/C(O)=C2/C(=O)C(=O)N(Cc3cccnc3)C2c2ccccn2)cc1 (configuration not stated)	2.8	-1.7	-10.2	-3.4
COc1cc(/C=N/NC(=S)Nc2cccc(C(=O)O)c2)cc(OC)c1OC	0.0	0.9	-15.7	-2.7
COc1ccc(C(=O)Nc2ccc(S(=O)(=O)N3CCc4ccccc43)cc2)cc1	-2.0	6.7	-3.4	-6.3
COc1ccc(OC)c(N2CC(O)=C(c3nc4ccccc4s3)C2=N)c1	-2.6	10.4	-13.8	4.5*
CCOc1ccccc1NC(=O)CCS(=O)(=O)c1ccc(OC)cc1	2.7	6.4	-12.2	0.4
COc1ccc(CC(=O)Nc2ccc(-c3nnc(-c4ccccc4)o3)cc2)cc1OC	-0.2	82.7*	-2.8	-8.2
Cc1ccc(NC(=O)c2cnc(SCC(=O)NCC3CCCO3)n(C)c2=O)cc1C (configuration not stated)	.	1.1	.	.
O=C(NCc1ccco1)C(c1ccco1)N(C(=O)Cn1nnc2ccccc21)c1ccc2c(c1)CCC2 (configuration not stated)	-4.4	49.9*	-40.5	-1.9
COc1ccc(Cl)cc1C(=O)OCC(=O)NC(=O)c1cccn1C	11.3*	0.5	-10.7	3.6
OCCN=Cc1c(O)[nH]c2ccccc12	-3.0	-9.2	-0.4	-3.4
CC[n+]1ccc(/C=C/c2ccc(N(C)C)cc2)c2ccccc21	-7.0	.	56.7*	-10.3
C#CCOCCOCCOCCNc1nc(N2CCN(C(=O)[C@H](CCCCN)n3cc([C@@H](N)CO)nn3)CC2)nc(N2CCN(C(=O)[C@H](Cc3cc4ccccc4[nH]3)n3cc([C@@H](N)CO)nn3)CC2)n1	.	-2.7	.	.
SMILES	VIM-2 inh	HCV core dimer	DNA FID counter	IMP-1 inhibitor
CCC(C(=O)NCCC(C)C)n1ccc2cc(S(=O)(=O)N3CCCCC3)ccc21 (configuration not stated)	-1.8	-7.3	-42.7	-3.1
Cc1ccsc1/C=C/C1=Cc2c(sc(NC(=O)CSc3n[nH]c(N)n3)c2C#N)C(C)(C)C1	-2.4	76.6*	-15.7	0.3
CC(=O)Oc1ccc(C(=O)Nc2cccc(-c3nnc(-c4ccco4)o3)c2)cc1	-2.6	7.0	1.4	42.4*
COc1ccc(NC(=O)Cn2cc(S(=O)(=O)Cc3ccccc3)c3ccccc32)c(OC)c1	-3.3	52.0*	-19.8	-1.9
O=C(COC(=O)CN1C(=O)COc2ccccc21)NCc1ccc(F)cc1	.	-4.6	.	.
CCN(CC)CCCN(C(=O)c1ccc(OC)cc1)c1nc(-c2ccc(OC)cc2)cs1	2.2	-7.4	44.1*	0.9
COc1ccc(NC(=O)c2oc3ccccc3c2NC(=O)C2CC2)cc1OC	9.0*	-20.8	-20.7	0.0

Assay outcomes: PubChem BioAssay, The Scripps Research Institute Molecular Screening Center
